This is a sample that favours compounds with a hit; in the whole collection about 1.7% have one here.
A3G deaminase: APOBEC3G (human) deaminase inhibition; actives 0.28% (n = 330,000); inhibition, % at 20 µM; Q9HC16; recombinant A3G, ssDNA deamination FAM/TAMRA fluorescence;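 active = inhibition of at least 40% at 20 µM, with no more than 30% in the related APOBEC3A deaminase screen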;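 also: plate controls were DMSO wells with A3G for no effect and wells lacking A3G enzyme for full effect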
Target sequence (Q9HC16 whole entry, looked up): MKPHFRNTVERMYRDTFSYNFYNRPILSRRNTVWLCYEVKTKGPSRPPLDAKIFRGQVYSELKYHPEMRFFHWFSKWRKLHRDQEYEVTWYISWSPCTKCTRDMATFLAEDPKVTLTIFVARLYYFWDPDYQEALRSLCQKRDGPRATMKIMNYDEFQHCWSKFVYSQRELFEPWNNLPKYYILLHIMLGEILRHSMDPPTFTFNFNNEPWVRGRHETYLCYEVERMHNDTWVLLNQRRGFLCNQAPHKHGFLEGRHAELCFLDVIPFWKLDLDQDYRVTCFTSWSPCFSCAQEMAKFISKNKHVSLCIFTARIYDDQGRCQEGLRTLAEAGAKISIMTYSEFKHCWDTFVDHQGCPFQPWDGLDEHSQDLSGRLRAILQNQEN
Keap1-Nrf2 PPI: inhibitors of human Keap1-Nrf2 protein-protein interaction. actives 0.15% (n = 340,000). Keap1 Kelch-Nrf2 peptide fluorescence polarization, 1536-well. inhibition, % at 9.4 µM; in the data active = inhibition above about 12%;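 also: human Keap1 Kelch domain with fluorescein labeled Nrf2 9mer peptide probe; 0% = neutral control wells and 100% = peptide positive control; higher means more block of Keap1 binding to Nrf2 peptide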
APOBEC3A inh: inhibitors of human APOBEC3A DNA deaminase; inhibition, % at 20 µM; actives 0.41% (n = 330,000); AID 493011; recombinant A3A, FAM/TAMRA ssDNA deamination fluorescence;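 active = at least 40% inhibition at 20 µM here, with at most 30% in a related deaminase screen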;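 also: plate controls were A3A with DMSO for no effect and wells lacking A3A enzyme for full effect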
Target sequence (P31941 whole entry, looked up): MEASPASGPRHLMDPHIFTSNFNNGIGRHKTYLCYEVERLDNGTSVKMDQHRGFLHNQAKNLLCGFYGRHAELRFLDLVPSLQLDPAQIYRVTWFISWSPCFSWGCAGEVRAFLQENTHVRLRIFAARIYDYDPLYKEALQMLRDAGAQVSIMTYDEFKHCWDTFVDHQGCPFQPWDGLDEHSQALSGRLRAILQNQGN
CAL PDZ FP-1: blocks peptide binding to the human CAL PDZ domain; Q9HD26; purified CAL PDZ, TMR-peptide fluorescence polarization, 1 h; inhibition, % at 24.9 µM; actives 0.92% (n = 300,000); AID 602252;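 active = mean inhibition of at least 30% with at least half of replicates also reaching 30%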;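 also: 0% = DMSO neutral control and 100% = excess unlabeled competitor peptide PRC23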
LANA DNA inh: inhibitors of KSHV LANA C-terminal domain DNA binding; AID 504423; actives 0.078% (n = 340,000); inhibition, % at 9 µM; MBP-C-LANA/FAM-LBS DNA binding, fluorescence polarization;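 active = highest replicate inhibition at or above 60% at 9 µM, even if other replicates fall short; inactive = all replicates below 60% inhibition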;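 also: 0% = neutral control wells and 100% = 4 µM acridine orange control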
CAL PDZ FP-2: human CAL PDZ-peptide interaction inhibition | inhibition, % at 20 µM | actives 0.02% (n = 330,000) | AID 504414 | purified CAL PDZ, TMR-peptide fluorescence polarization, 1 h;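 active = highest replicate inhibition of at least 40%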;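 also: plate controls were DMSO neutral control wells for no effect and unlabeled competitor peptide control wells for full effect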
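System: purified tagged CAL PDZ domain construct (CerCALP). Schedule: 1 h incubation at room temperature before polarization reading. Medium: 25 mM sodium phosphate pH 7.4, 150 mM NaCl, TCEP, IgG, Thesit. Read-out: percent inhibition from loss of millipolarization. Measured by: FP readout, S and P plane fluorescence. Probe or stimulus: fluorescent TMR peptide probe.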
* = called active by the depositor; x = not tested or not shown.

SMILES	A3G deaminase	Keap1-Nrf2 PPI	APOBEC3A inh	CAL PDZ FP-1	LANA DNA inh	CAL PDZ FP-2
CCc1nnc(NC(=O)CN2CCN(Cc3ccccc3C)CC2)s1	-6	-3	-3	0	-1	1
Cc1ccc(OCCC(=O)N(CC(=O)Nc2ccccc2C(F)(F)F)Cc2ccco2)cc1	-2	1	1	40*	1	-2
CCc1cccc(NC(=O)CCNS(=O)(=O)c2ccc3[nH]c(=O)oc3c2)c1	-10	4	-3	40*	0	-1
O=C(COc1ccc2cc(Br)ccc2c1)N1CCOCC1	-6	-1	-3	103*	-1	-1
Cc1nc(N)[nH]c(=O)c1CC(=O)OCCCl	1	2	2	56*	0	0
O=C(Nc1ccc2c(c1)CCC2)c1ncoc1-c1ccccc1F	4	2	-1	69*	-1	-1
CCc1noc(C)c1C(=O)N1CCCC(CCC(=O)NCc2ccc(F)c(F)c2)C1 (centres undefined)	-12	-2	4	71*	1	22
NC(=O)c1ccc(NC(=O)C2COc3ccccc3O2)cc1 (centres undefined)	-5	69*	1	x	x	-1
O=C(NCc1ccccn1)C1(C(F)(F)F)C/C(=C\CCO)CCCO1 (centres undefined)	25	1	5	-3	2	0
O=C(NN1CCOCC1)c1cc(-c2ccc(Br)cc2)nc2ccccc12	-4	-2	16	59*	0	0
O=C(CSc1nnc(SCc2ccc(Cl)cc2)s1)N/N=C/c1ccc(C(=O)O)cc1	-2	2	-2	47*	3	-3
CCCN1C(=O)/C(=c2\s/c(=C3\C=Cc4ccccc4N3CC)c(=O)n2-c2ccccc2)SC1=S	-7	x	-4	x	x	x
Cc1ccc([C@@H]2[C@@H]3C(=O)N(C)C(=O)[C@@H]3[C@@H]3C(=O)Nc4ccccc4C(=O)N23)cc1	-3	8	-4	-4	-3	1
O=C(/C=C/c1cccc(Cl)c1)OCc1cn2cc(Cl)ccc2n1	3	2	3	-7	0	-4
COc1ccc(NC(=O)CSc2nnc(Cn3cnc4ccccc43)n2C)cc1	-8	-2	-3	-2	-1	-2
CCSC1=N/C(=C\c2ccccc2)C(=O)N1	-5	-1	2	61*	-1	0
Cc1ccc(NC(=S)N(CCN2CCOCC2)Cc2cc3cc4c(cc3[nH]c2=O)OCO4)cc1	-7	-1	-5	52*	-1	-1
O=C(c1ccccn1)N1CC=C(c2ccccc2)CC1	x	-1	x	194*	-2	-1
COc1cc(C2NC(=O)NC(C)=C2C(=O)OC2CCCCC2)cc(Br)c1O (centres undefined)	-1	-2	-1	-4	0	88*
COc1ccc(/C=N/NC(=O)c2ccc(COCC(F)(F)C(F)F)cc2)cc1	-3	4	-6	3	1	-1
CCCN(CC(=O)Nc1ccc(F)c(F)c1F)C(=O)Cc1ccc(S(=O)(=O)N2CCOCC2)s1	-11	0	-5	-26	-3	0
N#Cc1sc(NCc2ccccc2)nc1Cl	-6	-3	-3	-3	0	-4
COc1ccc(CCNC(=O)C(=O)c2c(C)[nH]c3ccccc23)cc1	-6	0	-14	-2	-1	-2
Cc1ccc(C2C(C(=O)O)c3ccccc3C(=O)N2C)c(C)c1 (centres undefined)	-8	-2	-5	-1	-3	-2
O=C(O)c1c[nH]c2ccc([N+](=O)[O-])cc2c1=O	x	-5	x	-5	2	-1
SMILES	A3G deaminase	Keap1-Nrf2 PPI	APOBEC3A inh	CAL PDZ FP-1	LANA DNA inh	CAL PDZ FP-2
C=CCc1ccc(O)c(-c2ccc(O)c(CC=C)c2)c1	-2	-2	0	4	0	0
Cc1nc(SCC(=O)NCc2ccco2)c2c3c(sc2n1)CCCC3	2	-13	0	2	0	-1
COC(=O)c1c(NC(=O)Cc2cccs2)sc2c1CCC(C)C2 (centres undefined)	8	-1	5	-1	-2	-1
Cc1ccc(/C=C2/Sc3ccccc3N(CC(=O)NCC3CCCO3)C2=O)cc1 (centres undefined)	-6	3	-2	184*	-3	-1
Cc1ccc(NC2(c3nnnn3-c3c(C)cccc3C)CCCCC2)cc1	-2	-3	1	0	0	-3
CN(CC(=O)Nc1ccccc1Cl)C(=O)CN1C(=O)NC(c2ccccc2)(c2ccccc2)C1=O	-3	-2	2	85*	0	-2
Cc1ccccc1C(=O)N(C)c1ccccc1C(=O)NCc1ccccc1	-4	2	1	-7	1	0
CCOC(=O)C1=NNC(C(=O)c2ccccc2)C1c1ccc(C)cc1 (centres undefined)	-12	1	-4	59*	-3	-1
CCOC(=O)Cn1ccc(NC(=O)COc2ccc(F)cc2)n1	-14	-2	-2	-1	0	-3
COc1cccc(-c2nn(-c3ccc(C)cc3)cc2C(=O)N(C)CC(=O)Nc2cccc(F)c2)c1	-5	-4	-3	47*	-1	0
Cc1ccc(NC(=S)Nn2cnnc2)cc1	23	1	-2	-5	0	-2
Cc1ccc(/C=N/NC(=O)CSc2nnc(-c3ccccc3)n2-c2ccc(Cl)cc2)o1	-4	-4	-1	70*	-1	-1
COc1ccccc1CCNS(=O)(=O)c1cn(C)c(=O)n(C)c1=O	-2	-7	-2	0	0	-1
Cc1c(OC(C)C(=O)NCCN2CCOCC2)ccc2c3c(c(=O)oc12)CCCC3 (centres undefined)	-3	-6	-2	67*	-1	-1
O=C1NNC(c2ccccc2)=N/C1=C\c1ccccc1	-9	6	-5	-2	-1	0
O=S(=O)(NCc1cc(-c2ccc(Cl)cc2)no1)c1ccc(Cl)cc1	2	0	1	44*	0	-1
COc1ccc(C(C)(C)C)cc1NC(=O)COC(=O)CN1C(=O)NC2(CCCCC2C)C1=O (centres undefined)	-4	1	-3	52*	1	0
O=[N+]([O-])c1ccc(NC(c2ccccc2)c2ccc3cccnc3c2O)cc1 (centres undefined)	x	0	x	91*	1	2
CS(=O)(=O)N1CCc2cc(C(=O)OCC(=O)c3ccccc3)ccc21	-6	-2	-2	98*	0	-2
Cc1c(C(=O)N2CCCCCC2)nnn1-c1nonc1N	-5	-8	-5	49*	-1	0
COc1ccc(/C=C/C(=O)C2CC2)cc1COc1cccc(C)c1C	-6	-5	2	x	1	-2
CC(=O)Oc1ccc(N2C(=O)C3C4C=CC(CO)(O4)C3C2=O)cc1 (centres undefined)	24	0	7	x	-1	-1

Assay outcomes: PubChem, several laboratories
